Experiment [1] relates to Rattus norvegicus. In words: Percent increase in liver weight in rats when administered perorally. Format: functional.
The test system of experiment [2] is Rattus norvegicus. Description: Compound was tested for Hepatic peroxisomal proliferation effect in male rats treated for 7 days at dose 50 mg/kg concentration of hepatic proteins(mg/g) in liver. Format: functional, organism-based. More on the design: dose 50 mg/kg.
Experiment [3] concerns Rattus norvegicus. In words: Compound was tested for Enzyme induction effect in male rats treated for 5 days at dose 75 mg/kg aminopyrine N-demethylase activity(per g) of liver. Format: functional. Conditions: dose 50 mg/kg; in the assay text read “50 mg/kg” for “75 mg/kg”. In a few lines: (§1)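 Male OFA-ICO SD rats were dosed orally for 5 days, with test compounds at 50 mg/kg/day and sodium phenobarbital at 75 mg/kg/day. Liver was homogenized in 1.15% KCl-0.01 M phosphate, pH 7.5. Microsomes were spun from the 9000g supernatant at 105000g and assayed for protein, cytochrome P-450, aniline p-hydroxylation (µmol p-aminophenol/20 min) and aminopyrine N-demethylation (µmol HCHO/5 min). Liver/body weight was also recorded. Mean ± SEM of four rats; Dunnett's test.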

Experiment [4] concerns Rattus norvegicus. Description: Compound was tested for Hepatic peroxisomal proliferation effect in male rats treated for 7 days at dose 50 mg/kg carnitine acetyl transferase activity(per mg) of protein. Format: functional. In a few lines: (§2)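 Male OFA-ICO SD rats received oral doses of 50 mg/kg/day for 1 week. Liver was homogenized in 0.25 M sucrose-0.01 M phosphate-0.1% ethanol, pH 7, then diluted in incubation buffer with 0.1% Triton X-100 and centrifuged. Supernatants were assayed for catalase (K, sec⁻¹), carnitine acetyltransferase (nmol CoASH/min) and cyanide-insensitive palmitoyl-CoA oxidation (nmol NAD⁺ reduced/min). Mean ± SEM of three rats; Dunnett's test.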

The nature of experiment [5]: Compound was tested for Enzyme induction effect in male rats treated for 5 days at dose 75 mg/kg ratio of % liver weight to % body weight. Format: functional. As to conditions: dose 50 mg/kg; in the assay text read “50 mg/kg” for “75 mg/kg”. Summed up:
as §1

Experiment [6] deals with Rattus norvegicus. In words: Compound was tested for Enzyme induction effect in male rats treated for 5 days at dose 75 mg/kg aniline p-hydroxylase activity(per g) of liver. Format: functional. As to conditions: dose 50 mg/kg; in the assay text read “50 mg/kg” for “75 mg/kg”. In a few lines:
as §1

For experiment [7], the system named is Rattus norvegicus. Description: Compound was tested for Enzyme induction effect in male rats treated for 5 days at dose 75 mg/kg concentration of cytochrome […]( mmol/mg) in protein. Format: functional. As to conditions: dose 50 mg/kg; in the assay text read “50 mg/kg” for “75 mg/kg”. Summed up: as §1
For experiment [8], the system named is Rattus norvegicus. Description: Compound was tested for Hepatic peroxisomal proliferation effect in male rats treated for 7 days at dose 50 mg/kg palmitoyl-CoA oxidation activity(per mg) of protein. Format: functional. In a few lines: as §2
Experiment [9] is described as follows: Compound was tested for Hepatic peroxisomal proliferation effect in male rats treated for 7 days at dose 50 mg/kg ratio of % liver weight to % body weight. Format: functional.
For experiment [10], the system named is Rattus norvegicus. In words: Compound was tested for Enzyme induction effect in male rats treated for 5 days at dose 50 mg/kg concentration of microsomal proteins(mg/g) in liver.
For experiment [11], the system named is Rattus norvegicus. Description: Percent change in low density lipoproteins cholesterol concentration in serum from normocholesterolemic rats at dose 50 mg/kg (po).
Experiment [12] in a line: Percent change in high density lipoprotein cholesterol.
Experiment [13] concerns Rattus norvegicus. Description: Percent change in triglyceride concentration in serum from normocholesterolemic rats at dose 50 mg/kg (po).
For experiment [14], the system named is Rattus norvegicus. In words: Percent increase in liver weight in rats when a 50 mg/Kg dose was administered. Format: functional.
Experiment [15] has as its system Rattus norvegicus. Description: Compound was tested for Hepatic peroxisomal proliferation effect in male rats treated for 7 days at dose 50 mg/kg protein. Format: functional.
Experiment [16] has as its system Rattus norvegicus. Description: Percent change in total cholesterol concentration in serum from hypercholesterolemic rats at dose 50 mg/kg (po). Format: functional. As to conditions: 50 mg/kg.

Several values for one entry are separate records, joined by “and”; a condition that tells them apart may be missing. Identical values can stand only once.

Regarding `Cc1cccc(Nc2cc(Cl)nc(SCC(=O)NCCO)n2)c1C` [PIRINIXIL], the Change with Rattus norvegicus [1] was 54%; in the experiment on Rattus norvegicus [11], -19%; with Rattus norvegicus [13], -48%; with Rattus norvegicus [14] it was 42%; in the experiment on Rattus norvegicus [16], -43% and -23%. In addition, the Concentration with Rattus norvegicus [2] is 237; with Rattus norvegicus [10] it was 25. Moreover, the Activity in the experiment with Rattus norvegicus [3] turned out to be 0.69; in the experiment with Rattus norvegicus [4], 69.8; in the experiment on Rattus norvegicus [6], 0.64; with Rattus norvegicus [7] it was 0.82; in the experiment on Rattus norvegicus [8], 16.2; in the experiment on Rattus norvegicus [15], 58.8. For the same compound, the Ratio in [5] is listed as 4.99%; in experiment [9], 5.31%. Further, the “Percent change in HDL cholesterol” value in experiment [12] is -9.

Source of the values: ChEMBL document CHEMBL1123418, “N-imidazolylchroman-4-ones, N-imidazolyl-1-tetralones, and their alcohols as hypolipemic agents raising high-density lipoproteins” (1986).
